In general, AUC(0-t) refers to the area under the concentration-time curve up to a stated or last time point. As usually defined, the Cmax is the maximum level reached in the sampled fluid or tissue.

Data set [1] has as its system Rattus norvegicus. Briefly: AUClast in Sprague-Dawley rat assessed as salicylic acid at 300 mg/kg, po measured up to 24 hrs post dose. Type of data set: ADME, organism-based. Further details: time < 24 hr, dose 300 mg/kg, route oral. As to conditions: in vivo. In short, it runs like this: (§1)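 Single oral dose of 300 mg/kg to Sprague Dawley rats. Plasma collected at 0, 0.5, 1, 2, 4, 8 and 24 hr. Analytes were the parent, the salicylate-linker and linker-DHA metabolites, salicylic acid and salicyluric acid; Cmax and AUClast derived.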

A short description of data set [2]: Drug uptake in Sprague-Dawley rat epididymal fat at 300 mg/kg, po administered for 14 days followed by 7 day washout cycle measured on day 21. In kind it is ADME, organism-based, Epididymal fat pad. To be noted: in vivo.
A short description of data set [3]: AUClast in Sprague-Dawley rat at 300 mg/kg, po measured up to 24 hrs post dose. Type of data set: ADME, organism-based. Further details: dose 300 mg/kg, time < 24 hr, route oral. As to conditions: in vivo. Summed up: as §1
Data set [4] concerns Rattus norvegicus. Description: Cmax in Sprague-Dawley rat assessed as salicylic acid at 300 mg/kg, po measured up to 24 hrs post dose. Type of data set: ADME, organism-based. Further details: dose 300 mg/kg, route oral. To be noted: in vivo. Summed up: as §1
Data set [5] concerns Brain. Description: Drug metabolism in Sprague-Dawley rat brain assessed as salicyluric acid formation at 300 mg/kg, po administered for 14 days followed by 7 day washout cycle measured on day 21. In kind it is ADME, organism-based. As to conditions: in vivo.
Data set [6] is described as follows: Plasma concentration in Sprague-Dawley rat at 300 mg/kg, po administered for 7 days measured 4 hrs post dose on day 7. Type of data set: ADME, organism-based. Summed up:
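Male Sprague Dawley rats in groups of 4 received 300 mg/kg orally once daily for up to 14 days. Animals were sacrificed on days 1, 3, 7 and 14, with plasma and tissues (brain, epididymal fat, liver, muscle) collected 4 h after dosing. Samples were analysed by LC/MS/MS for parent compound, salicylic acid and salicyluric acid.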

The test system of data set [7] is Liver. Briefly: Drug metabolism in Sprague-Dawley rat liver assessed as salicyluric acid formation at 300 mg/kg, po administered for 7 days measured 4 hrs post dose on day 7. Type of data set: ADME, organism-based. As to conditions: in vivo. Summed up:
(§2)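 Male Sprague Dawley rats, groups of 4, dosed orally at 300 mg/kg once daily for 14 days. Animals killed on days 1, 3, 7 and 14, with plasma, brain, epididymal fat, liver and muscle taken 4 hr after dosing. Parent, salicylic acid and salicyluric acid were measured.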

For data set [8], the system named is Muscle tissue. Briefly: Drug metabolism in Sprague-Dawley rat muscle assessed as salicyluric acid formation at 300 mg/kg, po administered for 7 days measured 4 hrs post dose on day 7. Type of data set: ADME, organism-based. To be noted: in vivo. In short, it runs like this: as §2
Data set [9] deals with Rattus norvegicus. Description: AUClast in Sprague-Dawley rat assessed as salicyluric acid at 300 mg/kg, po measured up to 24 hrs post dose. Type of data set: ADME, organism-based. More on the design: time < 24 hr, dose 300 mg/kg, route oral. As to conditions: in vivo. Summed up: as §1
In data set [10] the test system is Plasma. Description: Drug metabolism in Sprague-Dawley rat plasma assessed as salicylic acid formation at 300 mg/kg, po measured up to 24 hrs post dose. In kind it is ADME, organism-based. As to conditions: in vivo. Summed up: as §1
Data set [11] has as its system Plasma. Briefly: Drug metabolism in Sprague-Dawley rat plasma assessed as salicylic acid formation at 300 mg/kg, po administered for 14 days followed by 7 day washout cycle measured on day 21. To be noted: in vivo. Type of data set: ADME, organism-based.
A short description of data set [12]: Drug uptake in Sprague-Dawley rat liver at 300 mg/kg, po administered for 7 days measured 4 hrs post dose on day 7. In kind it is ADME, organism-based. As to conditions: read-out: Drug uptake. In short, it runs like this:
as §2

A short description of data set [13]: Drug uptake in Sprague-Dawley rat muscle at 300 mg/kg, po administered for 7 days measured 4 hrs post dose on day 7. Type of data set: ADME, organism-based, Muscle tissue. To be noted: read-out: Drug uptake. Summed up: as §2
Data set [14] in a line: Drug metabolism in Sprague-Dawley rat epididymal fat assessed as salicyluric acid formation at 300 mg/kg, po administered for 7 days measured 4 hrs post dose on day 7. Type of data set: ADME, organism-based, Epididymal fat pad. As to conditions: in vivo. In short, it runs like this:
as §2

Data set [15] relates to Rattus norvegicus. Description: Cmax in jugular vein cannulated Sprague-Dawley rat assessed nicotinuric acid at 30 mg/kg, po measured up to 140 mins. In kind it is ADME, organism-based. Further details: dose 30 mg/kg, route oral. To be noted: in vivo. Summed up:
(§3)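 Sprague Dawley rats surgically fitted with indwelling jugular vein and portal vein cannulas; oral dosing, then serial blood draws from both portal and jugular veins at 10, 20, 40 min and 1, 2, 4, 6 hr post dose; plasma analysed for parent and metabolites by LC/MS/MS.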

Data set [16] relates to Intestine. Briefly: Drug metabolism in Sprague-Dawley rat intestine assessed as linker EPA metabolite (5Z,8Z,11Z,14Z,17Z)-N-(2-aminoethyl)icosa-5,8,11,14,17-pentaenamide formation at 300 mg/kg, qd administered through oral gavage for 7 days measured 2 hrs post last dose by LC/MS/MS analysis. Type of data set: ADME, organism-based. As to conditions: in vivo.
Data set [17] deals with Plasma. Description: Metabolic stability in rat plasma at 5 uM up to 2 hrs by LC-MS-MS analysis. Type of data set: ADME, cell-free. In short, it runs like this:
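Plasma from each species diluted to 50% with 0.05 M PBS pH 7.4 and prewarmed to 37 °C; compound added at 5 µM final (from DMSO stock diluted in MeOH); triplicate incubations at 37 °C, sampled at 0, 30, 60, 120 min, quenched with acetonitrile containing internal standard, centrifuged, analysed by LC/MS/MS.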

Data set [18] deals with Intestine. Briefly: Drug metabolism in Sprague-Dawley rat intestine assessed as niacin linker metabolite N-(2-aminoethyl)nicotinamide formation at 300 mg/kg, qd administered through oral gavage for 7 days measured 2 hrs post last dose by LC/MS/MS analysis. Type of data set: ADME, organism-based. As to conditions: in vivo.
Data set [19] concerns Plasma. Briefly: Drug metabolism in Sprague-Dawley rat plasma assessed as linker EPA metabolite (5Z,8Z,11Z,14Z,17Z)-N-(2-aminoethyl)icosa-5,8,11,14,17-pentaenamide formation at 300 mg/kg, qd administered through oral gavage for 7 days measured 2 hrs post last dose by LC/MS/MS analysis. Type of data set: ADME, organism-based. To be noted: in vivo.
In data set [20] the target is T1, Fatty-acid amide hydrolase 1 (Homo sapiens, UniProt O00519).
T1 sequence (O00519 whole entry): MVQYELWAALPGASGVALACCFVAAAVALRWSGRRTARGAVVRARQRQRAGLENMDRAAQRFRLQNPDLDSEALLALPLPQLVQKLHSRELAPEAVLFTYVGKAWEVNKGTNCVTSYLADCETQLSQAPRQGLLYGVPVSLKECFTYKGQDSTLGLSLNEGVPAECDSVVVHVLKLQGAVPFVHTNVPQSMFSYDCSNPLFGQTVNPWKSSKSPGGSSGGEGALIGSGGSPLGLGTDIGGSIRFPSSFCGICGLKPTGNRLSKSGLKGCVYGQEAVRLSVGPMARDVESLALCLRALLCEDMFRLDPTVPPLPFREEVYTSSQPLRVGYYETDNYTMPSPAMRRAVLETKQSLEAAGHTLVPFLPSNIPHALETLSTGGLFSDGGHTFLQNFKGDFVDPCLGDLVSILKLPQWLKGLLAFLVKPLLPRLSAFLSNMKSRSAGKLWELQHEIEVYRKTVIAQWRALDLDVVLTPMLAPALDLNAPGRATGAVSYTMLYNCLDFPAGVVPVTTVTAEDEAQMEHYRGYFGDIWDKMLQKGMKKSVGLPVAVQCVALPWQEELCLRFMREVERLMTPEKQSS
Description: Drug metabolism in human HepG2 cells assessed as FAAH-mediated compound hydrolysis by measuring level of EPA at 50 uM by LC/MS-MS analysis. In kind it is ADME, cell-based. As to conditions: hepg2, 50 µM, TDE = time-dependent effect.

In data set [21] the test system is Rattus norvegicus. Briefly: Cmax in portal vein cannulated Sprague-Dawley rat assessed nicotinuric acid at 30 mg/kg, po measured up to 140 mins. Type of data set: ADME, organism-based. More on the design: dose 30 mg/kg, route oral. As to conditions: in vivo. In short, it runs like this:
as §3

For data set [22], the system named is Mus musculus. Briefly: Inhibition of LDL cholesterol levels in po dosed ApoE*3-Leiden mouse plasma administered for 16 weeks. Type of data set: functional, organism-based. Summed up: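 Transgenic ApoE*3-Leiden mice on high-cholesterol Western-type diet dosed over 16 weeks; plasma PCSK9, total cholesterol, triglycerides and lipoprotein profile (VLDL, LDL) assessed at study end.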

Data set [23] in a line: Drug uptake in Sprague-Dawley rat intestine at 300 mg/kg, qd administered through oral gavage for 7 days measured 2 hrs post last dose by LC/MS/MS analysis. Type of data set: ADME, organism-based. To be noted: read-out: Drug uptake.
The test system of data set [24] is Rattus norvegicus. Briefly: Cmax in jugular vein cannulated Sprague-Dawley rat assessed as N-(2-aminoethyl)nicotinamide at 30 mg/kg, po measured up to 140 mins. In kind it is ADME, organism-based. Further details: dose 30 mg/kg, route oral. As to conditions: in vivo. In short, it runs like this: as §3

SMILES strings stand for the structures. Active and inactive are the calls of the source. The calls are words filed in the database; no cut-off is given here.

As to `CC/C=C\C/C=C\C/C=C\C/C=C\C/C=C\C/C=C\CCC(=O)NCCNC(=O)c1ccccc1O` [EDASALONEXENT], the AUClast in data set [1] came out at 229 ng·h/mL; in [9], 2937 ng·h/mL. For the same compound, in [2], the Drug uptake entry was “Not Active”. This compound also had an AUC(0-t) at 24 h in [3] of 1940 ng·h/mL. Also, the Cmax in [4] turned out to be 75 ng/mL. For the same compound, the Drug metabolism entry in [5] is listed as “metabolite_notdetected”; in data set [7], 506.48 ng/g; in data set [8] it was 165.21 ng/g; in [10], “metabolite_detected”; in data set [11], “metabolite_notdetected”; in data set [14], 203.71 ng/g. The results for the concentration at 4 h in data set [6], in data set [12] and in [13] were 116 ng/mL, 331 ng/g and 425 ng/g, respectively.

In the case of `CC/C=C\C/C=C\C/C=C\C/C=C\C/C=C\CCCC(=O)NCCNC(=O)c1cccnc1`, the results for the Cmax in data set [15], in data set [21] and in data set [24] were 135 ng/mL, 125 ng/mL and 336 ng/mL, respectively. In addition, the Drug metabolism in data set [16] is 74 ng/g; in [18], 23899 ng/g; in [19] it was 1.1 ng/mL; in data set [20] it was “tde”. In addition, in data set [17], the Stability result was “Stable”. Also, the inhibition entry in data set [22] is “Active”. Also, the concentration at 2 h in data set [23] came to 6750 ng/g.

(Values after ChEMBL document CHEMBL3785029, “Synthesis and Characterization of Fatty Acid Conjugates of Niacin and Salicylic Acid” (J Med Chem, 2016).)
